Data reported in ChEMBL document CHEMBL4004857, “Synthesis and biological evaluation of novel pyrazolic chalcone derivatives as novel hepatocellular carcinoma therapeutics” (Eur J Med Chem, 2017).
Calls of active or inactive are those of the source. The rule behind the calls is not given here.

How the values were obtained:
MCF7 = assay: Cytotoxicity against human MCF7 cells assessed as growth inhibition after 72 hrs by SRB assay; format: functional, cell-based; conditions: MCF7, 72 h
Method in brief: (§1)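 Cells seeded at 2000–3000 per well and grown 24 h at 37C, then treated in triplicate with compounds dissolved in DMSO over a 40–0.3 range for 72 h. Cells were fixed with 10% TCA for 1 h, stained with 0.4% SRB in 1% acetic acid, washed with 1% acetic acid and air-dried. Bound dye was solubilized in 10 mM Tris base and read at 515 nm. % inhibition and IC50 were calculated against DMSO-only controls.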

Huh-7 [1] = assay: Growth inhibition of human HuH7 cells at cytotoxic IC100 measured every 10 mins for first 24 hrs and every 30 mins for remaining 48 hrs by RT-CES analysis; format: functional, cell-based
SNU-475 [2] = assay: Induction of apoptosis in human SNU475 cells assessed as accumulation at G2/M phase at cytotoxic IC100 measured after 48 hrs by propidium iodide staining based flow cytometry; format: functional, cell-based
Method in brief: (§2)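 After 24, 48 and 72 h, cells were fixed in ice-cold 70% ethanol for 3 h, stained with propidium iodide, and cell-cycle distribution was read on a MUSE Cell Analyzer.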

SNU-475 [3] = assay: Induction of apoptosis in human SNU475 cells assessed as PARP cleavage at cytotoxic IC100 measured after 24 hrs by Western blot method; format: functional, cell-based
Mahlavu [4] = assay: Growth inhibition of human Mahlavu cells at cytotoxic IC100 measured every 10 mins for first 24 hrs and every 30 mins for remaining 48 hrs by RT-CES analysis; format: functional, cell-based
HCT-116 = assay: Cytotoxicity against human HCT116 cells assessed as growth inhibition after 72 hrs by SRB assay; format: functional, cell-based; conditions: HCT-116, 72 h; method in brief: as §1
HepG2 [5] = assay: Induction of apoptosis in human HepG2 cells assessed as accumulation at G2/M phase at cytotoxic IC100 measured after 48 hrs by propidium iodide staining based flow cytometry; format: functional, cell-based; method in brief: as §2
HepG2 [6] = assay: Cytotoxicity against human HepG2 cells assessed as growth inhibition after 72 hrs by SRB assay; format: functional, cell-based; conditions: HepG2, 72 h; method in brief: as §1
SNU-475 [7] = assay: Cytotoxicity against human SNU475 cells assessed as growth inhibition after 72 hrs by SRB assay; format: functional, cell-based; conditions: SNU-475, 72 h; method in brief: as §1
MCF-12A = assay: Cytotoxicity against human MCF12A cells assessed as growth inhibition after 72 hrs by SRB assay; format: cell-based; method in brief: as §1
HepG2 [8] = assay: Growth inhibition of human HepG2 cells at cytotoxic IC100 measured every 10 mins for first 24 hrs and every 30 mins for remaining 48 hrs by RT-CES analysis; format: functional, cell-based
Huh-7 [9] = assay: Cytotoxicity against human HuH7 cells assessed as growth inhibition after 72 hrs by SRB assay; format: functional, cell-based; conditions: Huh-7, 72 h; method in brief: as §1
Mahlavu [10] = assay: Cytotoxicity against human Mahlavu cells assessed as growth inhibition after 72 hrs by SRB assay; format: functional, cell-based; method in brief: as §1
HepG2 [11] = assay: Induction of apoptosis in human HepG2 cells assessed as PARP cleavage at cytotoxic IC100 measured after 24 hrs by Western blot method; format: functional, cell-based
HepG2 [12] = assay: Induction of apoptosis in human HepG2 cells assessed as accumulation at subG1 phase at cytotoxic IC100 measured after 72 hrs by propidium iodide staining based flow cytometry; format: functional, cell-based; method in brief: as §2
HepG2 [13] = assay: Induction of apoptosis in human HepG2 cells assessed as condensed nuclei at cytotoxic IC100 measured after 48 hrs by DAPI/Annexin-V-Fluos staining based fluorescent microscopic method; format: functional, cell-based
Method in brief: (§3)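 Cells on coverslips were treated after 24 h in culture and stained 48 h later with Annexin-V-Fluos plus DAPI nuclear stain. Cells were then examined by fluorescence microscopy for Annexin V-positive cells with condensed nuclei.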

SNU-475 [14] = assay: Growth inhibition of human SNU475 cells at cytotoxic IC100 measured every 10 mins for first 24 hrs and every 30 mins for remaining 48 hrs by RT-CES analysis; format: functional, cell-based
HepG2 [15] = assay: Induction of apoptosis in human HepG2 cells assessed as condensed nuclei at cytotoxic IC100 measured after 72 hrs by light microscopic method; format: functional, cell-based
SNU-475 [16] = assay: Induction of apoptosis in human SNU475 cells assessed as condensed nuclei at cytotoxic IC100 measured after 48 hrs by DAPI/Annexin-V-Fluos staining based fluorescent microscopic method; format: functional, cell-based; method in brief: as §3
Homo sapiens = organism: Homo sapiens; assay: Inhibition of tubulin polymerization (unknown origin)
SNU-475 [17] = assay: Induction of apoptosis in human SNU475 cells assessed as accumulation at subG1 phase at cytotoxic IC100 measured after 72 hrs by propidium iodide staining based flow cytometry; format: functional, cell-based; method in brief: as §2
SNU-475 [18] = assay: Induction of apoptosis in human SNU475 cells assessed as condensed nuclei at cytotoxic IC100 measured after 72 hrs by light microscopic method; format: functional, cell-based
MRC5 = assay: Cytotoxicity against human MRC5 cells assessed as growth inhibition after 72 hrs by SRB assay; format: cell-based; conditions: Homo sapiens, MRC5, 72 h; read-out: IC50; method in brief: as §1
[19] = target: T1, Retinoblastoma-associated protein (Homo sapiens) (UniProt P06400); assay: Inhibition of retinoblastoma phosphorylation in human SNU475 cells at cytotoxic IC100 measured after 24 hrs by Western blot method; format: cell-based
T1 sequence (whole entry): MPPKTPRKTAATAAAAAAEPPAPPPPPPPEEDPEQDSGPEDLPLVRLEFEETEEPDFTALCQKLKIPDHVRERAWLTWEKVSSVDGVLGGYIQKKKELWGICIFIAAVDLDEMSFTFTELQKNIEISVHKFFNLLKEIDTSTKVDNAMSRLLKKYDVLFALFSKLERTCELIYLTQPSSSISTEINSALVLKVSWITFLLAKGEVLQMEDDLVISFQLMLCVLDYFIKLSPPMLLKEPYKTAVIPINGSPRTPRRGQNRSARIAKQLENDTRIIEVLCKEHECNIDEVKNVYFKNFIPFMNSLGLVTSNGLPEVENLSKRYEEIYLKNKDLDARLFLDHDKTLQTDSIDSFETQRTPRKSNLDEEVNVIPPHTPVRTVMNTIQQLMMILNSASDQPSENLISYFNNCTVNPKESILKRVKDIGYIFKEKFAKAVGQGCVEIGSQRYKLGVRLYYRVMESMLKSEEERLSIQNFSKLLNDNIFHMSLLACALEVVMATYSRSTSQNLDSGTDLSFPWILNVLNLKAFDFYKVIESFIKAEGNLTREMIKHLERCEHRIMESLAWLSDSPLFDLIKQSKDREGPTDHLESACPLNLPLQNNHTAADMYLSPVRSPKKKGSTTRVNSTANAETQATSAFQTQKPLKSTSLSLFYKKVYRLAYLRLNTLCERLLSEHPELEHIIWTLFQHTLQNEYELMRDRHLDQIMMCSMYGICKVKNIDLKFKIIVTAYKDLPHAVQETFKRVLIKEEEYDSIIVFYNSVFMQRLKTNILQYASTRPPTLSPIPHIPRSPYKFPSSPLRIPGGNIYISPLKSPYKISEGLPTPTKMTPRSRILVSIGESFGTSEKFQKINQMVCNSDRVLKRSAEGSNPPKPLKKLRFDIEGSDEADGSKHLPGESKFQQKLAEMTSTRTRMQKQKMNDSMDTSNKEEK

[20] = target: G2/mitotic-specific cyclin-B1 (Homo sapiens) (UniProt P14635); assay: Inhibition of Cyclin B1 phosphorylation at Ser147 residue in human HepG2 cells at cytotoxic IC100 measured after 24 hrs by Western blot method; format: cell-based
HepG2 [21] = assay: Induction of apoptosis in human HepG2 cells assessed as decrease in CDK expression level at cytotoxic IC100 measured after 24 hrs by Western blot method; format: functional; set-up: scale not given: the % may be the effect or the level left
HepG2 [22] = assay: Induction of apoptosis in human HepG2 cells assessed as decrease in cyclin B1 protein expression level at cytotoxic IC100 measured after 24 hrs by Western blot method; format: functional, cell-based
SNU-475 [23] = assay: Increase in p21 protein expression in human SNU475 cells at cytotoxic IC100 measured after 24 hrs by Western blot method relative to control; format: functional
SNU-475 [24] = assay: Induction of apoptosis in human SNU475 cells assessed as decrease in CDK expression level at cytotoxic IC100 measured after 24 hrs by Western blot method; format: functional, cell-based
[25] = target: T1, Retinoblastoma-associated protein (Homo sapiens); assay: Inhibition of retinoblastoma phosphorylation in human HepG2 cells at cytotoxic IC100 measured after 24 hrs by Western blot method; format: cell-based
HepG2 [26] = assay: Increase in p21 protein expression in human HepG2 cells at cytotoxic IC100 measured after 24 hrs by Western blot method relative to control; format: functional

Sequence of G2/mitotic-specific cyclin-B1 (Homo sapiens) (P14635 whole entry): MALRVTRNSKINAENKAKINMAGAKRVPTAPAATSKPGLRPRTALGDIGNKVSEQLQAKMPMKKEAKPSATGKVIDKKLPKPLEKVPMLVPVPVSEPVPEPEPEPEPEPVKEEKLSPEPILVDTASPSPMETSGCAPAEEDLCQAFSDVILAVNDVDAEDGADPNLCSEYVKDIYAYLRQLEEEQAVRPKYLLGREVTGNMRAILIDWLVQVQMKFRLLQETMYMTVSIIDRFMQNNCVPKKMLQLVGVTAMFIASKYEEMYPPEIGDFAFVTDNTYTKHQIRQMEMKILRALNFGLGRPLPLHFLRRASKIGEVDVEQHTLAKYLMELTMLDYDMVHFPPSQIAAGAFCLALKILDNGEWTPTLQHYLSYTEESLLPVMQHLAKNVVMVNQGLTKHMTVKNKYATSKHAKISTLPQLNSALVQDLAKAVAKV

SMILES | IC50 (MCF7) | growth inhibition (GI) (Huh-7 [1]) | Activity (SNU-475 [2]) | Activity (SNU-475 [3]) | growth inhibition (GI) (Mahlavu [4]) | IC50 (HCT-116) | Activity (HepG2 [5]) | IC50 (HepG2 [6]) | IC50 (SNU-475 [7]) | IC50 (MCF-12A) | growth inhibition (GI) (HepG2 [8]) | IC50 (Huh-7 [9]) | IC50 (Mahlavu [10]) | Activity (HepG2 [11]) | Activity (HepG2 [12]) | Activity (HepG2 [13]) | growth inhibition (GI) (SNU-475 [14]) | Activity (HepG2 [15]) | Activity (SNU-475 [16]) | inhibition (Homo sapiens) | also measured
COc1cc(OC)c(C(=O)/C=C/c2cn(-c3ccccc3)nc2-c2cccnc2)c(OC)c1 | 1000 nM | Active | Active | Active | Active | 300 nM | Active | 1400 nM | 800 nM | 1200 nM | Active | 500 nM | 1100 nM | Active | Active | Active | Active | Active | Active | inactive | Activity (SNU-475 [17]): Active; Activity (SNU-475 [18]): Active; IC50 (MRC5): 1300 nM
COc1ccc(OC)c(C(=O)/C=C/c2cn(-c3ccccc3)nc2-c2ccncc2)c1 | 1400 nM | Active | Active | Active | Active | 900 nM | Active | 4800 nM | 2000 nM | 3000 nM | Active | 1700 nM | 1600 nM | Active | Active | Active | Active | Active | Active | inactive | inhibition [19]: Active; inhibition [20]: 50%; Activity (HepG2 [21]): 50%; Activity (HepG2 [22]): Active; fold change (FC) (SNU-475 [23]): 2; Activity (SNU-475 [24]): Active; inhibition [25]: Active; Activity (SNU-475 [17]): Active; Activity (SNU-475 [18]): Active; IC50 (MRC5): 3100 nM; fold change (FC) (HepG2 [26]): 5 - 6
COc1ccc(OC)c(C(=O)/C=C/c2cn(-c3ccccc3)nc2-c2cccnc2)c1 | 1500 nM | Active | Active | Active | Active | 1000 nM | Active | 3400 nM | 1900 nM | 2400 nM | Active | 1300 nM | 2000 nM | Active | Active | Active | Active | Active | Active | inactive | inhibition [19]: Active; inhibition [20]: 50%; Activity (HepG2 [21]): 50%; Activity (HepG2 [22]): Active; fold change (FC) (SNU-475 [23]): 2; Activity (SNU-475 [24]): Active; inhibition [25]: Active; Activity (SNU-475 [17]): Active; Activity (SNU-475 [18]): Active; IC50 (MRC5): 2700 nM; fold change (FC) (HepG2 [26]): 5 - 6
